Results from ChEMBL document CHEMBL1154674, “Synthesis and evaluation of three 18F-labeled aminophenylbenzothiazoles as amyloid imaging agents” (J Med Chem, 2009).
One block for each molecule: values may come before it.

Columns and labels:
Assay type in all cases: ADME, organism-based
[1] = Biodistribution in NMRI mouse cerebrum assessed per gram of tissue at 3.7 MBq/mL, iv after 60 mins by gamma counting; conditions: in vivo, 1 h
How it was run: (§1)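 Male NMRI mice (30-40 g) under isoflurane (1.5-2.5% in oxygen) got 0.1 mL of HPLC-purified tracer diluted with 0.9% NaCl to 3.7 MBq/mL (ethanol ≤10%) via tail vein. Mice were decapitated at 2 or 60 min p.i., and organs, blood and urine were weighed and γ-counted. Values are background-corrected %ID or %ID/g, with blood mass taken as 7% of body mass.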

[2] = tested on: Kidney; assay: Biodistribution in NMRI mouse kidney assessed per gram of tissue at 3.7 MBq/mL, iv after 2 mins by gamma counting; conditions: in vivo; how it was run: as §1
[3] = tested on: Cerebellum; assay: Biodistribution in NMRI mouse cerebellum assessed per gram of tissue at 3.7 MBq/mL, iv after 60 mins by gamma counting; conditions: in vivo, 1 h; how it was run: as §1
[4] = tested on: Lung; assay: Biodistribution in NMRI mouse lung assessed per gram of tissue at 3.7 MBq/mL, iv after 2 mins by gamma counting; conditions: in vivo; how it was run: as §1
[5] = tested on: Liver; assay: Drug level in NMRI mouse liver assessed as standard uptake value at 3.7 MBq/mL, iv after 60 mins by gamma counting; conditions: in vivo, 1 h
How it was run: (§2)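 Male NMRI mice (30-40 g) were anaesthetised with isoflurane. Each received 0.1 mL of HPLC-purified tracer, diluted in 0.9% NaCl to 3.7 MBq/mL (ethanol ≤10%), via a tail vein. Mice were decapitated at 2 or 60 min. Organs were dissected, weighed and γ-counted with background correction. SUV = (organ cpm/organ weight)/(total recovered counts/body weight). Blood mass was taken as 7% of body mass.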

[6] = Biodistribution in NMRI mouse spleen/pancreas at 3.7 MBq/mL, iv after 60 mins by gamma counting; conditions: in vivo, 1 h; how it was run: as §1
[7] = tested on: Blood; assay: Drug level in NMRI mouse blood assessed as standard uptake value at 3.7 MBq/mL, iv after 60 mins by gamma counting; conditions: in vivo, 1 h; how it was run: as §2
[8] = tested on: Lung; assay: Drug level in NMRI mouse lung assessed as standard uptake value at 3.7 MBq/mL, iv after 2 mins by gamma counting; conditions: in vivo; how it was run: as §2
[9] = tested on: Cerebellum; assay: Biodistribution in NMRI mouse cerebellum assessed per gram of tissue at 3.7 MBq/mL, iv after 2 mins by gamma counting; conditions: in vivo; how it was run: as §1
[10] = tested on: Cerebellum; assay: Biodistribution in NMRI mouse cerebellum at 3.7 MBq/mL, iv after 60 mins by gamma counting; conditions: in vivo, 1 h; how it was run: as §1
[11] = Biodistribution in NMRI mouse urine at 3.7 MBq/mL, iv after 2 mins by gamma counting; conditions: in vivo; how it was run: as §1
[12] = tested on: Blood; assay: Biodistribution in NMRI mouse blood at 3.7 MBq/mL, iv after 2 mins by gamma counting; conditions: in vivo; how it was run: as §1
[13] = tested on: Kidney; assay: Biodistribution in NMRI mouse kidney at 3.7 MBq/mL, iv after 60 mins by gamma counting; conditions: in vivo, 1 h; how it was run: as §1
[14] = Drug level in NMRI mouse cerebrum assessed as standard uptake value at 3.7 MBq/mL, iv after 2 mins by gamma counting; conditions: in vivo; how it was run: as §2
[15] = tested on: Kidney; assay: Drug level in NMRI mouse kidney assessed as standard uptake value at 3.7 MBq/mL, iv after 2 mins by gamma counting; conditions: in vivo; how it was run: as §2
[16] = Biodistribution in NMRI mouse cerebrum at 3.7 MBq/mL, iv after 2 mins by gamma counting; conditions: in vivo; how it was run: as §1
[17] = tested on: Blood; assay: Drug level in NMRI mouse blood assessed as standard uptake value at 3.7 MBq/mL, iv after 2 mins by gamma counting; conditions: in vivo; how it was run: as §2
[18] = Biodistribution in NMRI mouse cerebrum assessed per gram of tissue at 3.7 MBq/mL, iv after 2 mins by gamma counting; conditions: in vivo; how it was run: as §1
[19] = tested on: Blood; assay: Biodistribution in NMRI mouse blood assessed per gram of tissue at 3.7 MBq/mL, iv after 2 mins by gamma counting; conditions: in vivo; how it was run: as §1
[20] = tested on: Liver; assay: Biodistribution in NMRI mouse liver at 3.7 MBq/mL, iv after 60 mins by gamma counting; conditions: in vivo, 1 h; how it was run: as §1
[21] = tested on: Lung; assay: Biodistribution in NMRI mouse lung assessed per gram of tissue at 3.7 MBq/mL, iv after 60 mins by gamma counting; conditions: in vivo, 1 h; how it was run: as §1
[22] = Biodistribution in NMRI mouse spleen/pancreas assessed per gram of tissue at 3.7 MBq/mL, iv after 60 mins by gamma counting; conditions: in vivo, 1 h; how it was run: as §1
[23] = tested on: Stomach; assay: Biodistribution in NMRI mouse stomach at 3.7 MBq/mL, iv after 60 mins by gamma counting; conditions: in vivo, 1 h; how it was run: as §1
[24] = tested on: Liver; assay: Biodistribution in NMRI mouse liver at 3.7 MBq/mL, iv after 2 mins by gamma counting; conditions: in vivo; how it was run: as §1
[25] = tested on: Intestine; assay: Biodistribution in NMRI mouse intestine at 3.7 MBq/mL, iv after 2 mins by gamma counting; conditions: in vivo; how it was run: as §1
[26] = tested on: Heart; assay: Biodistribution in NMRI mouse heart at 3.7 MBq/mL, iv after 60 mins by gamma counting; conditions: in vivo, 1 h; how it was run: as §1
[27] = tested on: Cerebellum; assay: Drug level in NMRI mouse cerebellum assessed as standard uptake value at 3.7 MBq/mL, iv after 2 mins by gamma counting; conditions: in vivo; how it was run: as §2
[28] = tested on: Lung; assay: Biodistribution in NMRI mouse lung at 3.7 MBq/mL, iv after 60 mins by gamma counting; conditions: in vivo, 1 h; how it was run: as §1
[29] = tested on: Cerebellum; assay: Biodistribution in NMRI mouse cerebellum at 3.7 MBq/mL, iv after 2 mins by gamma counting; conditions: in vivo; how it was run: as §1
[30] = tested on: Liver; assay: Biodistribution in NMRI mouse liver assessed per gram of tissue at 3.7 MBq/mL, iv after 60 mins by gamma counting; conditions: in vivo, 1 h; how it was run: as §1
[31] = Biodistribution in NMRI mouse spleen/pancreas assessed per gram of tissue at 3.7 MBq/mL, iv after 2 mins by gamma counting; conditions: in vivo; how it was run: as §1
[32] = Drug level in NMRI mouse spleen/pancreas assessed as standard uptake value at 3.7 MBq/mL, iv after 2 mins by gamma counting; conditions: in vivo; how it was run: as §2
[33] = tested on: Liver; assay: Drug level in NMRI mouse liver assessed as standard uptake value at 3.7 MBq/mL, iv after 2 mins by gamma counting; conditions: in vivo; how it was run: as §2
[34] = tested on: Lung; assay: Drug level in NMRI mouse lung assessed as standard uptake value at 3.7 MBq/mL, iv after 60 mins by gamma counting; conditions: in vivo, 1 h; how it was run: as §2
[35] = tested on: Heart; assay: Biodistribution in NMRI mouse heart assessed per gram of tissue at 3.7 MBq/mL, iv after 2 mins by gamma counting; conditions: in vivo; how it was run: as §1
[36] = Drug level in NMRI mouse cerebrum assessed as standard uptake value at 3.7 MBq/mL, iv after 60 mins by gamma counting; conditions: in vivo, 1 h; how it was run: as §2
[37] = Drug level in NMRI mouse spleen/pancreas assessed as standard uptake value at 3.7 MBq/mL, iv after 60 mins by gamma counting; conditions: in vivo, 1 h; how it was run: as §2
[38] = tested on: Heart; assay: Biodistribution in NMRI mouse heart assessed per gram of tissue at 3.7 MBq/mL, iv after 60 mins by gamma counting; conditions: in vivo, 1 h; how it was run: as §1
[39] = Biodistribution in NMRI mouse spleen/pancreas at 3.7 MBq/mL, iv after 2 mins by gamma counting; conditions: in vivo; how it was run: as §1
[40] = tested on: Kidney; assay: Drug level in NMRI mouse kidney assessed as standard uptake value at 3.7 MBq/mL, iv after 60 mins by gamma counting; conditions: in vivo, 1 h; how it was run: as §2
[41] = tested on: Lung; assay: Biodistribution in NMRI mouse lung at 3.7 MBq/mL, iv after 2 mins by gamma counting; conditions: in vivo; how it was run: as §1
[42] = tested on: Liver; assay: Biodistribution in NMRI mouse liver assessed per gram of tissue at 3.7 MBq/mL, iv after 2 mins by gamma counting; conditions: in vivo
[43] = tested on: Blood; assay: Biodistribution in NMRI mouse blood at 3.7 MBq/mL, iv after 60 mins by gamma counting; conditions: in vivo, 1 h; how it was run: as §1

Drug uptake [1]: 1.94% | Drug uptake [2]: 11.7% | Drug uptake [3]: 2.24% | Drug uptake [4]: 8% | SUV [5]: 3 | Drug uptake [6]: 0.3% | SUV [7]: 0.3 | SUV [8]: 2.9 | Drug uptake [9]: 9.23% | Drug uptake [10]: 0.22% | Drug uptake [11]: 0.1% | Drug uptake [12]: 2.8% | Drug uptake [13]: 4.8% | SUV [14]: 3.2 | SUV [15]: 4.3 | Drug uptake [16]: 2.95% | SUV [17]: 0.4 | Drug uptake [18]: 8.84% | Drug uptake [19]: 1.1% | Drug uptake [20]: 18.9% | Drug uptake [21]: 1.9% | Drug uptake [22]: 1% | Drug uptake [23]: 1.2% | Drug uptake [24]: 41.9% | Drug uptake [25]: 10% | Drug uptake [26]: 0.2% | SUV [27]: 3.35 | Drug uptake [28]: 0.6% | Drug uptake [29]: 0.77% | Drug uptake [30]: 8% | Drug uptake [31]: 5.5% | SUV [32]: 2 | SUV [33]: 6.8 | SUV [34]: 0.7 | Drug uptake [35]: 7.4% | SUV [36]: 0.72 | SUV [37]: 0.4 | Drug uptake [38]: 1.3% | Drug uptake [39]: 1.5% | SUV [40]: 2.4 | Drug uptake [41]: 2.2% | Drug uptake [42]: 18.9% | Drug uptake [43]: 2.4%
SMILES: CN(C)c1ccc2nc(-c3ccc([18F])cc3)sc2c1

Drug uptake [1]: 0.97% | Drug uptake [2]: 13.3% | Drug uptake [3]: 1.34% | Drug uptake [4]: 8.9% | SUV [5]: 1.8 | Drug uptake [6]: 0.3% | SUV [7]: 0.2 | SUV [8]: 2.8 | Drug uptake [9]: 15.48% | Drug uptake [10]: 0.17% | Drug uptake [11]: 0.2% | Drug uptake [12]: 5.3% | Drug uptake [13]: 1% | SUV [14]: 4.47 | Drug uptake [16]: 4.56% | SUV [17]: 0.8 | Drug uptake [18]: 13.97% | Drug uptake [19]: 2.4% | Drug uptake [20]: 10.7% | Drug uptake [21]: 1.2% | Drug uptake [22]: 1.1% | Drug uptake [23]: 0.6% | Drug uptake [24]: 39.8% | Drug uptake [25]: 11.1% | Drug uptake [26]: 0.1% | SUV [27]: 4.96 | Drug uptake [28]: 0.3% | Drug uptake [29]: 1.74% | Drug uptake [30]: 5.6% | Drug uptake [31]: 6.8% | SUV [32]: 2.2 | SUV [33]: 6.4 | SUV [34]: 0.4 | Drug uptake [35]: 5.9% | SUV [36]: 0.31 | SUV [37]: 0.3 | Drug uptake [38]: 0.7% | Drug uptake [39]: 1.4% | SUV [40]: 0.6 | Drug uptake [41]: 2% | Drug uptake [42]: 20% | Drug uptake [43]: 1.3%
SMILES: Nc1ccc2nc(-c3ccc([18F])cc3)sc2c1
